Data on one compound can be found in ChEMBL document CHEMBL3351269, “Phenylimidazoles as potent and selective inhibitors of coagulation factor XIa with in vivo antithrombotic activity” (J Med Chem, 2014).

Data set [1] addresses Coagulation factor X (Homo sapiens, UniProt P00742). The data set can be described thus: Inhibition of human coagulation factor 10a using N-benzoyl-Ile-Glu-(OH, OMe)-Gly-Arg-pNA as substrate by spectrophotometric analysis. In a few lines:
(§1)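 Purified human enzymes; reaction started by adding enzyme to substrate with or without inhibitor, excess substrate and inhibitor over enzyme, 1% DMSO, room temperature, 10–120 min. pNA read at 405 nm. FXIa, FXIIa and chymotrypsin in HEPES pH 7.4 with NaCl, KCl and PEG; FXa and kallikrein in phosphate pH 7.5; FVIIa in HEPES with CaCl2. IC50 from duplicates over 8–11 concentrations, converted to Ki assuming competitive inhibition.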

Data set [2] is described as follows: Anticoagulant activity in healthy human plasma assessed as concentration required to 2 fold prolong clotting time by aPTT assay. The data set is classed as functional. In a few lines: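 Citrated human plasma from healthy volunteers (one-tenth volume 0.11 M buffered citrate; spun 2000g, 10 min, kept on ice). Inhibitor from 10 mM DMSO stock, diluted in plasma, up to seven concentrations. aPTT with Alexin: plasma warmed 1 min at 37 °C, reagent added, CaCl2 2 min later. Duplicates, as ratio to baseline. EC2x by linear interpolation, as total plasma concentration.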

The target in another data set is Prothrombin (Homo sapiens, UniProt P00734). Briefly: Inhibition of human coagulation thrombin using pyro-Glu-Pro-Argp-NA as substrate by spectrophotometric analysis. Put shortly:
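Purified enzymes (α-thrombin; trypsin) in 100 mM sodium phosphate pH 7.5, 200 mM NaCl, 0.5% PEG 8000, 1% DMSO final, room temperature. Enzyme added last to substrate ± inhibitor, with substrate and inhibitor in excess. pNA release read at 405 nm over 10−120 min. IC50 from duplicate runs over 8−11 concentrations, then converted to Ki assuming competitive inhibition, using Km.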

The nature of data set [3]: Inhibition of human coagulation chymotrypsin using MeO-Suc-Arg-Pro-Tyr-pNA as substrate by spectrophotometric analysis. In a few lines:
as §1

The next data set has as its target Coagulation factor XI (Homo sapiens, UniProt P03951). Briefly: Inhibition of human coagulation factor 11a using p-nitroaniline as substrate assessed as substrate hydrolysis at 37 degC by spectrophotometrically. Put shortly:
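Purified human FXIa in 50 mM HEPES pH 7.4, 145 mM NaCl, 5 mM KCl, 0.1% PEG 8000, run at 37 °C, 1% DMSO final. Enzyme added last to substrate ± inhibitor, with substrate and inhibitor in excess. pNA release read at 405 nm. IC50 from duplicate 8–11-point series, converted to Ki assuming competitive inhibition, Ki = IC50/(1+[S]/Km).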

Data set [4] is described as follows: Inhibition of rabbit coagulation factor 11a using p-nitroaniline as substrate assessed as substrate hydrolysis by spectrophotometrically. Further details: species or system Oryctolagus cuniculus.
A short description of data set [5]: Inhibition of rabbit coagulation factor 11a using p-nitroaniline as substrate assessed as substrate hydrolysis at 37 degC by spectrophotometrically. On the set-up: species or system Oryctolagus cuniculus. Put shortly:
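Rabbit FXIa, chromogenic pNA-release read at 405 nm, run at 37 °C. IC50 from duplicate determinations over 8–11 concentrations, converted to Ki by Ki = IC50/(1+[S]/Km), assuming competitive inhibition.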

Data set [6] deals with T1, Coagulation factor X (Oryctolagus cuniculus, UniProt O19045).
T1 sequence (O19045 whole entry): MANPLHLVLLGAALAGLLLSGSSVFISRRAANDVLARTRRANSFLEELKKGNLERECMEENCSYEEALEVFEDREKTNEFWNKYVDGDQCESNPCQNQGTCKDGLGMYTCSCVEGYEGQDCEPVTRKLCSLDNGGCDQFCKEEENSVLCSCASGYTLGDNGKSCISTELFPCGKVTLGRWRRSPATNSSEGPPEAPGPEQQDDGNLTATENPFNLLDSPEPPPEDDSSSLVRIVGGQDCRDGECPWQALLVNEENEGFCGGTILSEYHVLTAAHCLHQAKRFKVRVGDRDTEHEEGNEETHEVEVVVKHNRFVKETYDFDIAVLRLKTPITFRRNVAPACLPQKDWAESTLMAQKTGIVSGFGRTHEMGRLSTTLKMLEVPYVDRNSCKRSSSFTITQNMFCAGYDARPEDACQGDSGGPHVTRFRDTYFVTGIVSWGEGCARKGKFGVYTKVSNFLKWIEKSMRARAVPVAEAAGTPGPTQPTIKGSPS
Briefly: Inhibition of rabbit coagulation factor 10a using N-benzoyl-Ile-Glu-(OH, OMe)-Gly-Arg-pNA as substrate by spectrophotometric analysis.

Another data set has as its target T2, Coagulation factor VII (Oryctolagus cuniculus, UniProt P98139).
T2 sequence (P98139 whole entry): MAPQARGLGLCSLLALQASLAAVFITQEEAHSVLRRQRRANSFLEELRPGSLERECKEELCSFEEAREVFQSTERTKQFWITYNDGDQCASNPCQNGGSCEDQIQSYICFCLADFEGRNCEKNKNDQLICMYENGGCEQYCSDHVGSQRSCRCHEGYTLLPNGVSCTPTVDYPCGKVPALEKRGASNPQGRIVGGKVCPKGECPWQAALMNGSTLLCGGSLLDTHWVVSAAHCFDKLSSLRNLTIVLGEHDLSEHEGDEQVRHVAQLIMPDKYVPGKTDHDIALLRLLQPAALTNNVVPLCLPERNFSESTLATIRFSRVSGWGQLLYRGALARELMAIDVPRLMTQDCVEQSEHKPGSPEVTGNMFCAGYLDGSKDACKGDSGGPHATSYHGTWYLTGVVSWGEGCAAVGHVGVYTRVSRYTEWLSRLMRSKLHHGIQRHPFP
Briefly: Inhibition of rabbit coagulation factor 7a using H-(D)-Ile-Pro-Arg-pNA as substrate by spectrophotometric analysis.

Data set [7] in a line: Cmax in rabbit plasma at 0.5 mg/kg, iv. It is filed as ADME, organism-based, Oryctolagus cuniculus. Further details: dose 0.5 mg/kg, route intravenous. In a few lines:
(§2)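 Single iv dose of 0.5 mg/kg in rabbits; concentrations measured in rabbit plasma.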

The next data set has as its system Oryctolagus cuniculus. Briefly: Clearance in rabbit plasma at 0.5 mg/kg, iv. The data set is classed as ADME, organism-based. On the set-up: dose 0.5 mg/kg, route intravenous. To be noted: in vivo. Put shortly:
as §2

pKi: −log10 of the molar value. A value given as a limit tells only on which side of the number the result lay.

Chain of Coagulation factor X (Homo sapiens, UniProt P00742) (P00742 41-179 limits assumed): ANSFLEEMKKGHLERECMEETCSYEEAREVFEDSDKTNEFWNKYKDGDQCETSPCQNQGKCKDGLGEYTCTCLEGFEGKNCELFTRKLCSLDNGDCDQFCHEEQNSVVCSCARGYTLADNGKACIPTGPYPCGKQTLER
Chain of Coagulation factor X (Homo sapiens, UniProt P00742) (P00742 235-488 limits assumed): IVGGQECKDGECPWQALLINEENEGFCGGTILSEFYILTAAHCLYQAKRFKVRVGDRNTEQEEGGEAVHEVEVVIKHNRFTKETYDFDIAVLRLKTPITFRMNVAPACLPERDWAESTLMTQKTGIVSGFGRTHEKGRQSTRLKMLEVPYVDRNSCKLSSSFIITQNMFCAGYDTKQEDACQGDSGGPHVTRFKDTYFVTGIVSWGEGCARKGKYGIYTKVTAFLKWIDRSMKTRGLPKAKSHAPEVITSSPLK
Chain of Coagulation factor XI (P03951 19-387 limits assumed): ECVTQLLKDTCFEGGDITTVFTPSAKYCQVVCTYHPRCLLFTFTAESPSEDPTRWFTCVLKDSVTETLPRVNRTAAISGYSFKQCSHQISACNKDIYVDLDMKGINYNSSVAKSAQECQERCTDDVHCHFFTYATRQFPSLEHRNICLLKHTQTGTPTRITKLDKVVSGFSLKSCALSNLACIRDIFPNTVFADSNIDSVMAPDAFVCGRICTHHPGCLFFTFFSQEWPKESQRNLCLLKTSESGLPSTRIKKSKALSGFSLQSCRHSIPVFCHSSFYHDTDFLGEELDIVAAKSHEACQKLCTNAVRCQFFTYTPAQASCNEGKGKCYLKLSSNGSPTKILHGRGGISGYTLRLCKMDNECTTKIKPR
Chain of Coagulation factor XI (P03951 388-625 limits assumed): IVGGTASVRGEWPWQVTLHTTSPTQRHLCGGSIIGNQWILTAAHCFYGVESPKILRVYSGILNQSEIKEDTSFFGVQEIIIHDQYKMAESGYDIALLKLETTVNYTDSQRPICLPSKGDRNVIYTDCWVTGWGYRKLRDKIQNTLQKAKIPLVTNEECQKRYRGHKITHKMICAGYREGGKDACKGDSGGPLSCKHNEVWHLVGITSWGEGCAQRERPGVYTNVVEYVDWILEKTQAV

For `NC[C@H]1CC[C@H](C(=O)N[C@@H](Cc2ccccc2)c2nc(-c3ccc4c(N)n[nH]c4c3)c(Cl)[nH]2)CC1.O=C(O)C(F)(F)F`, the pKi at Coagulation factor X [1] is 5.19; at Prothrombin, under 4.90; in data set [3] it was under 4.68; on Coagulation factor XI, 9.10; in [4], 9.22; in [5], 8.92. The pKi was under 5.00 at Coagulation factor X [6] and 5.00 on Coagulation factor VII. Moreover, in data set [2], the 2aPTT turned out to be 1 µM. Besides, the Cmax in data set [7] was 2470 nM. This compound also returned a clearance with Oryctolagus cuniculus of 1.2 L/h/kg.
